Experimental findings from ChEMBL document CHEMBL4130551, “1,2,4-Thiadiazolidin-3,5-diones as novel hydrogen sulfide donors” (Eur J Med Chem, 2018) are described below.

Active and inactive are the calls of the source. No cut-off for these calls is given here.

Data set [1] is described as follows: Drug level in pH 7.4 PBS buffer treated with 2,4-Diphenyl-1,2,4-thiadiazoline-3,5-dione at 0.5 mmol after 5 to 60 mins in presence of cysteine by HPLC-MS analysis. In kind it is physicochemical.
Data set [2] deals with Thoracic aorta. Briefly: Vasorelaxant activity in CD-1 mouse thoracic aorta rings assessed as inhibition of L-phenylephrine-induced contraction. It counts as functional, tissue-based. As to conditions: CD-1, Thoracic aorta. An outline of the steps: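 Isolated aortic rings precontracted with phenylephrine (1 µM). Cumulative concentration–response curves of each donor (10 nM–300 µM) or DMSO vehicle. EC50 taken from the curves.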

For data set [3], the system named is Thoracic aorta. Briefly: Vasorelaxant activity in CD-1 mouse thoracic aorta rings assessed as inhibition of L-phenylephrine-induced contraction at 100 uM relative to control. In kind it is functional. As to conditions: CD-1, Thoracic aorta. An outline of the steps: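 Isolated aortic rings precontracted with phenylephrine (1 µM). Cumulative donor concentrations (10 nM–300 µM) or DMSO vehicle. Emax is the maximal relaxation obtained.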

The nature of data set [4]: Drug metabolism in PBS buffer assessed as H2S release by measuring time required for 50% of maximum H2S release at steady state at 1 mM after 30 mins in presence of 4 mM L-cysteine by amperometric method. In kind it is physicochemical. As to conditions: 0.5 h, 1000 µM. An outline of the steps: (§1)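 Amperometric real-time H2S detection at room temperature in assay buffer (10x PBS diluted 1:10 in distilled water). Donor added from DMSO stock to a final 1 mM, 1% DMSO, with 4 mM L-cysteine added where the protocol required. Recorded for 30 min. Curves computer-fitted. TCM50 is the time to reach ½ Cmax. Mean ± SE of 5 experiments.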

Data set [5] in a line: Drug metabolism in PBS buffer assessed as H2S release by measuring time required for 50% of maximum H2S release at steady state at 1 mM after 30 mins by amperometric method. It counts as physicochemical. The conditions noted are these: 0.5 h, 1000 µM. An outline of the steps:
as §1

The nature of data set [6]: Drug metabolism in pH 7.4 PBS buffer at 0.5 mmol after 5 to 60 mins in presence of S-methyl cysteine by ESI-MS analysis. In kind it is physicochemical.
The nature of data set [7]: Stability in pH 7.4 PBS buffer at 0.5 mmol after 5 mins in presence of cysteine by HPLC analysis. It counts as physicochemical. As to conditions: PBS buffer with cysteine, read-out: Stability.
Data set [8] can be described thus: Drug metabolism in pH 7.4 PBS buffer assessed as phenyl(phenylcarbamoyl)carbamothioic S-acid formation at 0.5 mmol after 5 to 60 mins in presence of cysteine by HPLC-MS analysis. In kind it is physicochemical.
Data set [9] in a line: Drug metabolism in water at 0.5 mmol after 5 to 60 mins by ESI-MS analysis. In kind it is physicochemical. The conditions noted are these: buffer.
Data set [10] in a line: Stability in pH 7.4 PBS buffer at 0.5 mmol after 30 mins in presence of cysteine by HPLC analysis. In kind it is physicochemical. As to conditions: PBS buffer with cysteine, read-out: Stability.
For data set [11], the system named is Thoracic aorta. As to the kind of experiment: Vasorelaxant activity in CD-1 mouse endothelium denuded thoracic aorta rings assessed as inhibition of L-phenylephrine-induced contraction. It counts as functional, tissue-based.
Data set [12] can be described thus: Drug level in pH 7.4 PBS buffer treated with 2,4-Diphenyl-1,2,4-thiadiazoline-3,5-dione at 0.5 mmol after 5 to 60 mins in presence of glutathione by ESI-MS analysis. In kind it is physicochemical.

Take `NC(CSSCC(N)C(=O)O)C(=O)O` (centres undefined): the Drug metabolism result in data set [1] is reported as “Metabolite_Detected”.

As to `COc1ccc(-n2sc(=O)n(-c3ccc(Cl)cc3)c2=O)cc1`, the EC50 in [2] came out at 2100 nM. Further, the Emax at 100 µM in data set [3] is 98.6%. In addition, the Time in [4] amounted to 15.36 min.

In the case of `O=C(Nc1ccccc1)Nc1ccccc1` [DIPHENYLUREA], in [1], the Drug metabolism result is given as “Metabolite_Detected”.

For `NC(CSSC(=O)N(C(=O)Nc1ccccc1)c1ccccc1)C(=O)O` (centres undefined), in [1], the Drug metabolism result is on record as “Metabolite_Detected”.

For `O=c1sn(-c2ccccc2)c(=O)n1Cc1ccccc1`, the Time in data set [5] came to 9.56 min; in data set [4], 11.4 min.

Regarding `Cc1ccc(-n2sc(=O)n(-c3ccccc3)c2=O)cc1`, in data set [2], the half-maximal effective concentration (EC50) stood at 1300 nM. Further, the Emax at 100 µM in [3] was 94.5%. For the same compound, in [4], the Time was 13.84 min.

As for `O=c1sn(-c2ccccc2)c(=O)n1-c1ccccc1`, the Drug metabolism entry in data set [6] was “Metabolite_Notdetected”; in data set [8] it was “Metabolite_Detected”; in data set [9], “Metabolite_Notdetected”. Also, the remaining at 5 min, 0.5 mmol in data set [7] came to 82%. The remaining at 0.5 h, 0.5 mmol in data set [10] was 15%. Further, the inhibition entry in data set [11] is “Active”. Besides, the EC50 in data set [2] was found to be 1700 nM. For the same compound, in data set [3], the Emax at 100 µM was 99.7%. Besides, the Time in data set [4] came to 12.01 min.

As for `O=c1sn(-c2ccc(F)cc2)c(=O)n1-c1ccccc1`, the concentration giving a half-maximal response (EC50) in data set [2] came to 3900 nM. Besides, the Emax at 100 µM in data set [3] worked out at 94.3%. The Time in data set [4] was 9.52 min.

On to `COc1ccc(-n2sc(=O)n(C3CCCCC3)c2=O)cc1`, for which the EC50 in [2] worked out at 1900 nM. The Emax at 100 µM in data set [3] was 97.7%. In data set [4], the Time amounted to 13.93 min.

Turning to `COc1ccc(-n2sc(=O)n(-c3ccccc3)c2=O)cc1`, in data set [2], the EC50 is 1600 nM. Also, the maximal response (Emax) at 100 µM in [3] is 100%. The Time in [4] came out at 13.25 min.

As to `COc1ccc(-n2sc(=O)n(-c3ccc(OC)cc3)c2=O)cc1`, the EC50 in data set [2] was found to be 3000 nM. For the same compound, in [3], the Emax at 100 µM is 95%. The Time in data set [4] is 14.8 min.

On to `N[C@@H](CCC(=O)N[C@@H](CSSC(=O)N(C(=O)Nc1ccccc1)c1ccccc1)C(=O)NCC(=O)O)C(=O)O`, for which the Drug metabolism result in [12] was “Metabolite_Detected”.

`COc1ccc(-n2sc(=O)n(Cc3ccccc3)c2=O)cc1`: the Time in data set [5] is 13.46 min; in data set [4] it was 15.75 min.

On to `O=C(S)N(C(=O)Nc1ccccc1)c1ccccc1`, for which the Drug metabolism entry in data set [1] was “Metabolite_Detected”.

As to `COc1ccc(-n2sc(=O)n(-c3ccc(C)cc3)c2=O)cc1`, in data set [2], the EC50 was 1500 nM. Also, in data set [3], the maximum response (Emax) at 100 µM is 99%. In data set [4], the Time is 13.25 min.

As a reminder, the EC50 is the concentration giving half of the maximal effect. By Emax is commonly meant the greatest response seen or fitted, relative to the assay's reference.
